{"source": "ChEMBL document CHEMBL4130509", "about": "“Sesquiterpenes from the Endophyte Glomerella cingulata” (J Nat Prod, 2017)", "key": {"[1]": {"system": "HCT-116", "assay": "Cytotoxicity against human HCT116 cells by MTT assay", "type": "functional, cell-based"}, "[2]": {"system": "A2780", "assay": "Cytotoxicity against human A2780 cells by MTT assay", "type": "functional, cell-based"}, "[3]": {"system": "BV-2", "assay": "Antiinflammatory activity against mouse BV2 cells assessed as inhibition of LPS-induced nitric oxide production at 1 uM after 24 hrs by griess assay relative to control", "type": "functional", "conditions": "BV-2, 24 h", "summary_of_the_method": "(§1)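 BV2 cells preincubated 24 h, then exposed to compounds and stimulated with LPS (E. coli 055:B5) for 24 h. Supernatant mixed with equal volume Griess reagent, 5 min at room temperature in the dark; absorbance read at 540 nm for NO. Curcumin as positive control.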"}, "[4]": {"system": "A549", "assay": "Cytotoxicity against human A549 cells by MTT assay", "type": "functional, cell-based"}, "[5]": {"system": "Bel-7402", "assay": "Cytotoxicity against human Bel7402 cells by MTT assay", "type": "functional, cell-based"}, "[6]": {"species_on_record": "Homo sapiens", "assay": "Cytotoxicity against human […] cells by MTT assay", "type": "functional, cell-based"}, "[7]": {"system": "HCT-8", "assay": "Cytotoxicity against human HCT8 cells by MTT assay", "type": "functional, cell-based"}, "[8]": {"system": "BV-2", "assay": "Antiinflammatory activity against mouse BV2 cells assessed as inhibition of LPS-induced nitric oxide production after 24 hrs by griess assay", "type": "functional, cell-based", "conditions": "BV-2, 24 h", "summary_of_the_method": "as §1"}}, "note": "The source made the active and inactive calls. The calls are words filed in the database; no cut-off is given here.", "data": [{"smiles": "CC1=C2C[C@@]3(C)C(=C[C@]2(O)OC1=O)C(=O)C=C[C@@H]3C", "values": [{"measurement": "Activity", "setting": "[1]", "result": "inactive"}, {"measurement": "Activity", "setting": "[2]", "result": "inactive"}, {"measurement": "inhibition at 1 µM", "setting": "[3]", "result": 29.4, "unit": "%"}, {"measurement": "Activity", "setting": "[4]", "result": "inactive"}, {"measurement": "Activity", "setting": "[5]", "result": "inactive"}, {"measurement": "Activity", "setting": "[6]", "result": "inactive"}, {"measurement": "Activity", "setting": "[7]", "result": "inactive"}]}, {"smiles": "COc1cc(/C=C/C(=O)CC(=O)/C=C/c2ccc(O)c(OC)c2)ccc1O", "note": "[CURCUMIN]", "values": [{"measurement": "IC50", "setting": "[8]", "result": 4, "unit": "µM"}]}, {"smiles": "COC(=O)[C@@H](C)c1cc2c(cc1O)C(=O)C=CC2(C)C", "values": [{"measurement": "Activity", "setting": "[1]", "result": "inactive"}, {"measurement": "Activity", "setting": "[2]", "result": "inactive"}, {"measurement": "inhibition at 1 µM", "setting": "[3]", "result": 50.6, "unit": "%"}, {"measurement": "Activity", "setting": "[4]", "result": "inactive"}, {"measurement": "Activity", "setting": "[5]", "result": "inactive"}, {"measurement": "Activity", "setting": "[6]", "result": "inactive"}, {"measurement": "Activity", "setting": "[7]", "result": "inactive"}]}, {"smiles": "COC(=O)[C@H]1CCC(=O)N1Cc1cc(OC)c2c(OC)cc3cc(OCc4ccccc4)ccc3c2c1", "values": [{"measurement": "Activity", "setting": "[1]", "result": "inactive"}, {"measurement": "Activity", "setting": "[2]", "result": "inactive"}, {"measurement": "Activity", "setting": "[4]", "result": "inactive"}, {"measurement": "Activity", "setting": "[5]", "result": "inactive"}, {"measurement": "Activity", "setting": "[6]", "result": "inactive"}, {"measurement": "Activity", "setting": "[7]", "result": "inactive"}]}, {"smiles": "CC(=O)O[C@H]1[C@@H]2O[C@H]2[C@H]2C[C@@]3(O)OC[C@@]4(C)O[C@]43C[C@]2(C)[C@H]1C", "values": [{"measurement": "Activity", "setting": "[1]", "result": "inactive"}, {"measurement": "Activity", "setting": "[2]", "result": "inactive"}, {"measurement": "Activity", "setting": "[4]", "result": "inactive"}, {"measurement": "Activity", "setting": "[5]", "result": "inactive"}, {"measurement": "Activity", "setting": "[6]", "result": "inactive"}, {"measurement": "Activity", "setting": "[7]", "result": "inactive"}]}, {"smiles": "CO[C@@]12OC(=O)C(C)=C1C[C@@]1(C)[C@H](C(=O)C=C[C@@H]1C)[C@@H]2O", "values": [{"measurement": "Activity", "setting": "[1]", "result": "inactive"}, {"measurement": "Activity", "setting": "[2]", "result": "inactive"}, {"measurement": "Activity", "setting": "[4]", "result": "inactive"}, {"measurement": "Activity", "setting": "[5]", "result": "inactive"}, {"measurement": "Activity", "setting": "[6]", "result": "inactive"}, {"measurement": "Activity", "setting": "[7]", "result": "inactive"}]}, {"smiles": "C=C(C)[C@@H]1C[C@@]2(C)C(=CC1=O)[C@@H]1O[C@@H]1[C@H](O)[C@@H]2C", "values": [{"measurement": "Activity", "setting": "[1]", "result": "inactive"}, {"measurement": "Activity", "setting": "[2]", "result": "inactive"}, {"measurement": "Activity", "setting": "[4]", "result": "inactive"}, {"measurement": "Activity", "setting": "[5]", "result": "inactive"}, {"measurement": "Activity", "setting": "[6]", "result": "inactive"}, {"measurement": "Activity", "setting": "[7]", "result": "inactive"}]}, {"smiles": "CO[C@]12C=C3C(=O)C=C[C@H](C)[C@@]3(C)CC1=C(C)C(=O)O2", "values": [{"measurement": "Activity", "setting": "[1]", "result": "inactive"}, {"measurement": "Activity", "setting": "[2]", "result": "inactive"}, {"measurement": "inhibition at 1 µM", "setting": "[3]", "result": 36.1, "unit": "%"}, {"measurement": "Activity", "setting": "[4]", "result": "inactive"}, {"measurement": "Activity", "setting": "[5]", "result": "inactive"}, {"measurement": "Activity", "setting": "[6]", "result": "inactive"}, {"measurement": "Activity", "setting": "[7]", "result": "inactive"}]}, {"smiles": "CC(=O)O[C@H]1[C@H]2O[C@H]2C2=CC(=O)[C@]3(C[C@]2(C)[C@H]1C)O[C@]3(C)C=O", "values": [{"measurement": "Activity", "setting": "[1]", "result": "inactive"}, {"measurement": "Activity", "setting": "[2]", "result": "inactive"}, {"measurement": "Activity", "setting": "[4]", "result": "inactive"}, {"measurement": "Activity", "setting": "[5]", "result": "inactive"}, {"measurement": "Activity", "setting": "[6]", "result": "inactive"}, {"measurement": "Activity", "setting": "[7]", "result": "inactive"}]}]}
